{"source": "ChEMBL document CHEMBL4765483", "about": "(J Med Chem, 2021)", "key": {"DU-145 [1]": {"system": "DU-145", "experiment": "Antimigratory activity in human DU-145 cells assessed as reduction in cell migration at Ki level incubated for 72 hrs by crystal violet staining based confocal microscopy", "type": "functional", "summary_of_the_method": "(§1)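 Transwell migration, 8.0 μm pore polycarbonate membrane; 10⁵ cells seeded in serum-free medium in upper chamber, complete medium with 10% FBS below. Cells kept in RPMI 1640, 10% FBS. Migration scored after 72 h without or with treatment; migrated cells fixed in 4% paraformaldehyde, crystal violet stained, counted in five random fields; at least three chambers from three experiments.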"}, "CYP3A4 [2]": {"molecular_target": "T1, CYP3A4 (Homo sapiens, UniProt P08684)", "T1 sequence (P08684 whole entry)": "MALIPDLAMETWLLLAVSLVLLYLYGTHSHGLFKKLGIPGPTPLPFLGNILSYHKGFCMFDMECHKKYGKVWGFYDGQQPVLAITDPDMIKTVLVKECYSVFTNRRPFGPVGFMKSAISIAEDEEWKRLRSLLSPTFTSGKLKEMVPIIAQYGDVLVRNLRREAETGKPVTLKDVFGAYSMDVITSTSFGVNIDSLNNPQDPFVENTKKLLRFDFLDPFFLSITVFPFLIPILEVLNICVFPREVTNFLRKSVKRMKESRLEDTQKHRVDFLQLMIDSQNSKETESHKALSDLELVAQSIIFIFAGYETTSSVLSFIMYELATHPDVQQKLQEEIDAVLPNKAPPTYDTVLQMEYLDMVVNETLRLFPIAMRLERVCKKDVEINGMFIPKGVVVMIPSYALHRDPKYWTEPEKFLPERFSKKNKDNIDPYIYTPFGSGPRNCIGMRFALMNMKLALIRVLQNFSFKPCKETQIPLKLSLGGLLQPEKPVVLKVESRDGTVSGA", "experiment": "Inhibition of CYP3A4 (unknown origin) expressed in insect cell microsomes at 1 uM in presence of DBF substrate by fluorescence based assay relative to control", "type": "ADME, Microsome", "details": "recombinant CYP3A4 expressed in insect cell microsomes, probe DBF", "summary_of_the_method": "(§2)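 cDNA-expressed P450 in insect cell microsomes; cofactor mix of KH2PO4 buffer, 1.3 mM NADP, 3.3 mM MgCl2, 3.3 mM glucose-6-phosphate, 0.4 U/mL G6PDH. Preincubated 5 min at 37 °C, started with prewarmed enzyme/substrate mix, stopped at an isoform-specific time. Fluorescence read; percentage inhibition at 1 and 10 μM; mean of n = 3.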"}, "DU-145 [3]": {"system": "DU-145", "experiment": "Toxicity in human DU-145 cells assessed as effect on cell growth at 10 to 100 uM by MTT assay", "type": "cell-based", "details": "du-145, 100 µM, dose 10-100 µM", "summary_of_the_method": "(§3)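 Prostate cancer cells cultured in RPMI 1640 with 10% FBS, penicillin and streptomycin at 37 °C, 5% CO2; tested at 10 and 100 μM by MTT assay with cisplatin as control.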"}, "CYP3A4 [4]": {"molecular_target": "T1, CYP3A4", "experiment": "Inhibition of CYP3A4 (unknown origin) expressed in insect cell microsomes at 10 uM in presence of DBF substrate by fluorescence based assay relative to control", "type": "ADME, Microsome", "details": "recombinant CYP3A4 expressed in insect cell microsomes, probe DBF", "summary_of_the_method": "as §2"}, "PC-3 [5]": {"system": "PC-3", "experiment": "Toxicity in human PC-3 cells assessed as effect on cell growth at 10 to 100 uM by MTT assay", "type": "cell-based", "details": "pc-3, 100 µM, dose 10-100 µM", "summary_of_the_method": "as §3"}, "PC-3 [6]": {"system": "PC-3", "experiment": "Antimetastatic activity in human PC-3 cells assessed as induction of actin skeleton reorganization at Ki level incubated for 72 hrs by confocal laser scanning microscopy", "type": "functional, cell-based"}, "CYP3A4 [7]": {"molecular_target": "T1, CYP3A4", "experiment": "Inhibition of CYP3A4 (unknown origin) expressed in insect cell microsomes at 10 uM in presence of BFC substrate by fluorescence based assay relative to control", "type": "ADME, Microsome", "details": "recombinant CYP3A4 expressed in insect cell microsomes, probe BFC", "summary_of_the_method": "as §2"}, "LNCaP [8]": {"system": "LNCaP", "experiment": "Antimigratory activity in human LNCaP cells assessed as reduction in cell migration at Ki level incubated for 72 hrs by crystal violet staining based confocal microscopy", "type": "functional", "summary_of_the_method": "as §1"}, "CYP2D6 [9]": {"molecular_target": "T2, CYP2D6 (Homo sapiens, UniProt P10635)", "T2 sequence (P10635 whole entry)": "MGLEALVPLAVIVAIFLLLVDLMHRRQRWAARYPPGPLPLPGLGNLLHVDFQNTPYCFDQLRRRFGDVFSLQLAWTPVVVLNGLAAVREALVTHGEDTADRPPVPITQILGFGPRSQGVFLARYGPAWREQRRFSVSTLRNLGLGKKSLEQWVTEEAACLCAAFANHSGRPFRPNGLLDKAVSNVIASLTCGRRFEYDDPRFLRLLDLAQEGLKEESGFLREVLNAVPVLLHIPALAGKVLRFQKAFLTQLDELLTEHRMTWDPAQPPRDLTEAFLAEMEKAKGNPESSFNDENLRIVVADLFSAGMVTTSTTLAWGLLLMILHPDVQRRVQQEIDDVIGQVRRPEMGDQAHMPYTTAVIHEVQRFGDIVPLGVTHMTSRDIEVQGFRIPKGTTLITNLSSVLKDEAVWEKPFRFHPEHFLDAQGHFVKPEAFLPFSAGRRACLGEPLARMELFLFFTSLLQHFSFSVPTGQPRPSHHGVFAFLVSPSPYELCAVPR", "experiment": "Inhibition of CYP2D6 (unknown origin) expressed in insect cell microsomes at 1 uM by fluorescence based assay relative to control", "type": "ADME, Microsome", "details": "recombinant CYP2D6 expressed in insect cell microsomes", "summary_of_the_method": "as §2"}, "PC-3 [10]": {"system": "PC-3", "experiment": "Antimigratory activity in human PC-3 cells assessed as reduction in cell migration at Ki level incubated for 72 hrs by crystal violet staining based confocal microscopy", "type": "functional", "set-up": "scale not given: the % may be the effect or the level left", "summary_of_the_method": "as §1"}, "CYP3A4 [11]": {"molecular_target": "T1, CYP3A4", "experiment": "Inhibition of CYP3A4 (unknown origin) expressed in insect cell microsomes at 1 uM in presence of BFC substrate by fluorescence based assay relative to control", "type": "ADME, Microsome", "details": "recombinant CYP3A4 expressed in insect cell microsomes, probe BFC", "summary_of_the_method": "as §2"}, "CYP2D6 [12]": {"molecular_target": "T2, CYP2D6", "experiment": "Inhibition of CYP2D6 (unknown origin) expressed in insect cell microsomes at 10 uM by fluorescence based assay relative to control", "type": "ADME, Microsome", "details": "recombinant CYP2D6 expressed in insect cell microsomes", "summary_of_the_method": "as §2"}, "LNCaP [13]": {"system": "LNCaP", "experiment": "Toxicity in human LNCaP cells assessed as effect on cell growth at 10 to 100 uM by MTT assay", "type": "cell-based", "details": "dose 10-100 µM", "summary_of_the_method": "as §3"}, "[14]": {"experiment": "Stability in human liver microsomes in NADP incubated up to 60 mins by UPLC-MS/MS analysis", "type": "ADME, Microsome", "details": "read-out: Stabilty", "summary_of_the_method": "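Human microsomes at 37 °C in 50 mM phosphate buffer pH 7.4 with 3 mM MgCl2, 1 mM NADP, 10 mM glucose-6-phosphate, 1 U/mL G6PDH. Samples at 0, 10, 20, 40, 60 min quenched into cold acetonitrile with 0.5% formic acid, centrifuged; supernatant analysed by UPLC–MS/MS on C18 column.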"}, "PC-3 [15]": {"system": "PC-3", "experiment": "Antimetastatic activity in human PC-3 cells assessed as effect on cell shape at Ki level incubated for 72 hrs by confocal laser scanning microscopy", "type": "functional, cell-based"}, "Adenosine receptor A2b": {"molecular_target": "T3, Adenosine receptor A2b (Homo sapiens, UniProt P29275)", "T3 sequence (P29275 whole entry)": "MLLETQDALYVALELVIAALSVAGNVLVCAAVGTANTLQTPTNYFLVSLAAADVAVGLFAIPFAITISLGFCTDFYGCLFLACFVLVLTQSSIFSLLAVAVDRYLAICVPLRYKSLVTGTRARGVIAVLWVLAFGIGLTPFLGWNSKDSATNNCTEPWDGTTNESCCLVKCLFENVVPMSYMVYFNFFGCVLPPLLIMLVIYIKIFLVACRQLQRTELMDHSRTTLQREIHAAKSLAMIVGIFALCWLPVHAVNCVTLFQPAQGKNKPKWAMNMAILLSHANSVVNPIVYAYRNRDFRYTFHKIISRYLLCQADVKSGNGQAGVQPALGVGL", "experiment": "Antagonist activity at human A2B receptor"}, "[16]": {"molecular_target": "T4, Adenosine receptor A3 (Homo sapiens) (UniProt P0DMS8)", "T4 sequence (whole entry)": "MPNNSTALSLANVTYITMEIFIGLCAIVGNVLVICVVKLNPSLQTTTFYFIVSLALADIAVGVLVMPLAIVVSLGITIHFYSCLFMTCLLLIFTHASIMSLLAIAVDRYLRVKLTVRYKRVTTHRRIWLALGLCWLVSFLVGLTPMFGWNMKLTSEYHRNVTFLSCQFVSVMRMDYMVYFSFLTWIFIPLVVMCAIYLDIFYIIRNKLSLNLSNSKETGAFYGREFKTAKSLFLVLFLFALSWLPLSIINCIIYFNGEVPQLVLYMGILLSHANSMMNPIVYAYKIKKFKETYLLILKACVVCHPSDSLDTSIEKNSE", "experiment": "Displacement of [3H]NECA from adenosine A3 receptor expressed in human HeLa cell membranes at 1 uM incubated for 180 mins by scintillation counting method", "details": "Cell membrane", "summary_of_the_method": "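hA3AR in HeLa membranes (3 pmol/mg protein) with 10 nM [3H]NECA (KD 8.7 nM); nonspecific binding with 100 μM R-PIA; incubated 180 min at 25 °C, washed, filtered, radioactivity counted.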"}}, "note": "Activity calls are given as the source filed them. No cut-off for these calls is given here.", "data": [{"smiles": "CCOC(=O)C1=C(C)NC(=O)NC1c1ccsc1", "note": "(racemic)", "values": [{"measurement": "Activity", "setting": "DU-145 [1]", "result": "Active"}, {"measurement": "inhibition at 1 µM", "setting": "CYP3A4 [2]", "result": 4, "unit": "%"}, {"measurement": "Activity", "setting": "DU-145 [3]", "result": "Non-Toxic"}, {"measurement": "inhibition at 10 µM", "setting": "CYP3A4 [4]", "result": 12, "unit": "%"}, {"measurement": "Activity", "setting": "PC-3 [5]", "result": "Non-Toxic"}, {"measurement": "Activity", "setting": "PC-3 [6]", "result": "Active"}, {"measurement": "inhibition at 10 µM", "setting": "CYP3A4 [7]", "result": 44, "unit": "%"}, {"measurement": "Activity", "setting": "LNCaP [8]", "result": "Active"}, {"measurement": "inhibition at 1 µM", "setting": "CYP2D6 [9]", "result": 15, "unit": "%"}, {"measurement": "Activity", "setting": "PC-3 [10]", "result": 35, "unit": "%"}, {"measurement": "inhibition at 1 µM", "setting": "CYP3A4 [11]", "result": 15, "unit": "%"}, {"measurement": "inhibition at 10 µM", "setting": "CYP2D6 [12]", "result": 22, "unit": "%"}, {"measurement": "Activity", "setting": "LNCaP [13]", "result": "Non-Toxic"}, {"measurement": "remaining at 1 h", "setting": "[14]", "result": 65, "unit": "%"}, {"measurement": "Activity", "setting": "PC-3 [15]", "result": "Active"}]}, {"smiles": "CCCn1c(=O)[nH]c2nc(-c3cnn(Cc4cccc(C(F)(F)F)c4)c3)[nH]c2c1=O", "values": [{"measurement": "Ki", "setting": "Adenosine receptor A2b", "result": 6, "unit": "nM"}]}, {"smiles": "CC1=C(C(=O)OC(C)C)C(c2ccco2)NC(=S)N1", "note": "(racemic)", "values": [{"measurement": "Activity", "setting": "DU-145 [1]", "result": "Active"}, {"measurement": "inhibition at 1 µM", "setting": "CYP3A4 [2]", "result": 3, "unit": "%"}, {"measurement": "Activity", "setting": "DU-145 [3]", "result": "Non-Toxic"}, {"measurement": "inhibition at 10 µM", "setting": "CYP3A4 [4]", "result": 1, "unit": "%"}, {"measurement": "Activity", "setting": "PC-3 [5]", "result": "Non-Toxic"}, {"measurement": "Activity", "setting": "PC-3 [6]", "result": "Active"}, {"measurement": "inhibition at 10 µM", "setting": "CYP3A4 [7]", "result": 13, "unit": "%"}, {"measurement": "Activity", "setting": "LNCaP [8]", "result": "Active"}, {"measurement": "inhibition at 1 µM", "setting": "CYP2D6 [9]", "result": 15, "unit": "%"}, {"measurement": "Activity", "setting": "PC-3 [10]", "result": 50, "unit": "%"}, {"measurement": "inhibition at 1 µM", "setting": "CYP3A4 [11]", "result": 1, "unit": "%"}, {"measurement": "inhibition at 10 µM", "setting": "CYP2D6 [12]", "result": 12, "unit": "%"}, {"measurement": "Activity", "setting": "LNCaP [13]", "result": "Non-Toxic"}, {"measurement": "inhibition", "setting": "[16]", "result": 1, "unit": "%"}, {"measurement": "remaining at 1 h", "setting": "[14]", "result": 77, "unit": "%"}, {"measurement": "Activity", "setting": "PC-3 [15]", "result": "Active"}]}]}
